RGS4 inh = inhibitors of human RGS4. P49798. HEK293 M3R/RGS4 inducible, Fluo-4 calcium flux; active compounds read high; triggered by carbachol at its EC20. B-score at 10 µM. 310,000 compounds, 0.45% hits;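 active = B-score, a plate-corrected calcium signal, over three deviations above library mean, with baseline fluorescence within five deviations of library mean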;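 also: RGS4 expression induced by doxycycline in cells with stable M3 receptor; B-score is computed from the integrated fluorescence ratio over baseline after carbachol; higher B-score means a larger calcium signal and so more RGS4 inhibition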
RGS4 act = RGS4 potentiation or activation. HEK293 M3R/inducible RGS4, carbachol calcium flux Fluo4; active compounds read low. B-score at 10 µM. 310,000 compounds, 0.92% hits. AID 463111;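 active = B-score of the integrated calcium signal more than 4 SD below the library mean, with starting fluorescence not abnormally high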;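 also: negative B-score means reduced calcium response which marks RGS4 activation or potentiation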
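Test system: HEK293 cells with stable M3R and inducible RGS4; also added: carbachol at ECmax as muscarinic agonist stimulus; schedule: dye loading 30 min 37 °C, buffer rest 30 min RT; technique: kinetic calcium fluorescence imaging with Fluo4-AM dye, 2 µM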
MrgX1 agonist = human MrgX1 receptor agonism, primary screen | Q96LB2 | MrgX1-HEK293 cells, Fluo-4 calcium fluorescence, agonist mode; active compounds read high | B-score at 10 µM | 310,000 compounds, 0.44% hits | AID 588627;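 active = calcium response B-score plate-corrected fluorescence ratio at least 3 library SD, with starting fluorescence B-score inside 5 SD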
Target sequence (Q96LB2 whole entry, looked up): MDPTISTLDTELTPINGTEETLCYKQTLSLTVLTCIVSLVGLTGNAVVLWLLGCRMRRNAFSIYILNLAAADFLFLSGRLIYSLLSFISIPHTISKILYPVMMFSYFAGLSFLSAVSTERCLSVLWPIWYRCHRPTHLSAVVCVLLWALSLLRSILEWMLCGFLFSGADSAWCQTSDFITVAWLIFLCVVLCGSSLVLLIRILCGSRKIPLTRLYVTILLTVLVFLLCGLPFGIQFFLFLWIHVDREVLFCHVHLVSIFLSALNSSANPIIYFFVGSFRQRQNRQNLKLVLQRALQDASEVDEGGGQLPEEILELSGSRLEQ
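Test system: HEK293 cells stably expressing human MrgX1 receptor; amount: 15,000 cells per well; doses: compound delivered in addition one of three; times: overnight plating before 1 h dye loading; detection: Fluo-4 NW calcium-flux fluorescence, kinetic read; read-out basis: B-scored fluorescence response ratio; controls: positive and negative controls per plate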
MrgX1 antag = blocks BAM8-22 activation of human MrgX1 receptor; B-score at 10 µM; MRGX1-HEK293 calcium flux, Fluo-4, BAM8-22 antagonism; active compounds read low; Q96LB2; AID 588676; 310,000 compounds, 1.3% hits;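 active = calcium-response B-score plate-corrected more than 3 library SD below zero, starting fluorescence within 5 deviations, no agonist response on first addition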;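 also: peak minus trough fluorescence over baseline after final BAM8-22 challenge near maximal dose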
MrgX1 allo act = human MrgX1 positive allosteric modulation, primary screen. Q96LB2. MrgX1-HEK293, Fluo-4 calcium flux, FDSS; active compounds read high. B-score at 10 µM. 310,000 compounds, 0.63% hits;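 active = plate-corrected calcium response at least 3 library SD above typical, normal starting fluorescence, not activating the receptor alone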;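 also: compound read alongside a low EC10 to EC30 dose of BAM8-22 agonist; peak minus trough fluorescence over baseline measured at the second addition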
Numbers stand for hits; – = inactive; · = not tested or not shown. A selection: hits, their analogues and other compounds. The true share with any hit is near 3.5%.

SMILES	RGS4 inh	RGS4 act	MrgX1 agonist	MrgX1 antag	MrgX1 allo act
O=C(NN1C(=O)/C(=C/C=C/c2ccco2)SC1=S)c1ccccc1O	–	–	–	-4.62	–
Cc1cc(C(C2C(=O)CC(C)(C)CC2=O)C2C(=O)CC(C)(C)CC2=O)cc(C)c1OC(F)F	–	–	63	–	–
Cc1ccc(SCC(=O)OCC(=O)N(C)CC(=O)Nc2ccc(F)cc2)cc1C	–	–	48	–	–
COc1ccc([N+](=O)[O-])cc1NC1CCN(C(=O)c2cccs2)CC1	–	–	–	–	–
COc1ccccc1OCCn1cc(C(=O)c2ccco2)c2ccccc21	–	-7.4	–	–	–
O=S(=O)(N/N=C1/CC(c2ccccc2)Oc2ccccc21)c1ccc(Br)cc1 (configuration not stated)	–	–	–	-6.7	–
Cc1ccc2nc(NC(=O)c3cccs3)sc2c1	·	·	–	–	–
NC(=O)C1CCN(CC(=O)N2N=CCC2c2ccccc2)CC1 (configuration not stated)	–	–	–	-5.8	–
COc1ccc(S(=O)(=O)NCC2CCCN(C(=O)CCC(F)(F)F)C2)cc1 (configuration not stated)	–	–	–	–	–
CN1CN(C)C(c2ccncc2)=C1c1ccncc1	–	–	–	–	–
COc1cccc(NC(=O)/C=C/c2ccco2)c1	–	–	–	–	–
Nc1c(C(=O)c2ccccc2)sc2nsc(SCCN3CCCC3)c12	–	–	–	–	–
C[C@H]1C(=O)N(C)CCN1C(=O)c1cccc(OC2CCN(CC(C)(C)C)CC2)c1	–	–	–	–	–
CC1(C)CC(=O)C2=C(C1)OC(N)=C(C#N)C2C#Cc1ccccc1 (configuration not stated)	–	–	53	–	–
COc1ccc(OC)c(S(=O)(=O)N2CCC(C(=O)NC3CC3)CC2)c1	–	–	–	–	–
COc1ccc(C(=O)NC(=S)NNC(=O)c2cccc(C)c2)cc1	–	-8.4	102	–	–
C/C(CCC(C)C)=N\Nc1cc(C)c2ccccc2n1	–	–	–	–	10
O=C(/C=C/c1ccco1)NC(=S)Nc1ccccc1	–	–	–	–	13
COc1ccccc1OCc1nnc(SCC(=O)N2CCCCC2)o1	–	–	·	·	·
Cc1nn(Cc2ccc(C(=O)NN)o2)c(C)c1Cl	–	–	–	–	–
O=Cc1cc2ccccc2nc1SCCCF	–	–	–	-5.83	–
Cn1c(=O)nc2n(Cc3ccccc3)c3cccc(Cl)c3cc-2c1=O	–	-9.4	–	–	–
CC(OC(=O)c1cc2sccc2n1C)C(=O)NCc1ccco1 (configuration not stated)	–	–	–	–	–
CN(C)C1(CNC(=O)C2CCN(S(=O)(=O)c3ccccc3C(F)(F)F)CC2)CCCCC1	–	–	–	–	–
Cc1cc(=O)oc2cc(OCC(=O)Nc3ccccc3C(N)=O)c(Cl)cc12	–	–	–	–	–
SMILES	RGS4 inh	RGS4 act	MrgX1 agonist	MrgX1 antag	MrgX1 allo act
COc1cc(/C=N/NC(=O)C(=O)N2CCCC2)ccc1O	–	–	–	-6.67	–
CCOC(=O)C(C)CC(C)C(=O)N1CCOCCOCCN(C(=O)C(C)CC(C)C(=O)OCC)CCOCC1 (configuration not stated)	–	–	–	–	–
CC(OC(=O)c1cccc([N+](=O)[O-])c1)C(=O)NCc1ccc2c(c1)OCO2 (configuration not stated)	–	–	–	-5.9	–
CC(C)c1ccc(NC(=O)[C@@H]2CCC(=O)N2C2OC(=O)c3ccccc32)cc1 (some centres not stated)	–	–	–	–	–
CCCCCCCCCn1ccc(=N)cc1	–	–	–	–	–
C#CCN(C)CC/C=C1\c2ccccc2CSc2ccccc21	–	-8.7	–	–	–
O=[N+]([O-])c1ccc(-c2nc(-c3cccs3)c(-c3cccs3)[nH]2)cc1	–	-8.9	–	–	–
O=C(N/N=C/c1ccccn1)c1cccc(S(=O)(=O)Nc2ccccc2Cl)c1	–	–	–	–	16
